Measurements: ChEMBL document CHEMBL1123864, “Synthetic bovine prothrombin precursor 13-29 for studies of vitamin K dependent carboxylase” (J Med Chem, 1987)
Peptide text beside a SMILES is read from it. * marks the point of attachment. Boc = CC(C)(C)OC(=O)*; Acm = CC(=O)NC*

T1: Vitamin K-dependent gamma-carboxylase (Rattus norvegicus) (UniProt O88496)
T1 sequence (whole entry): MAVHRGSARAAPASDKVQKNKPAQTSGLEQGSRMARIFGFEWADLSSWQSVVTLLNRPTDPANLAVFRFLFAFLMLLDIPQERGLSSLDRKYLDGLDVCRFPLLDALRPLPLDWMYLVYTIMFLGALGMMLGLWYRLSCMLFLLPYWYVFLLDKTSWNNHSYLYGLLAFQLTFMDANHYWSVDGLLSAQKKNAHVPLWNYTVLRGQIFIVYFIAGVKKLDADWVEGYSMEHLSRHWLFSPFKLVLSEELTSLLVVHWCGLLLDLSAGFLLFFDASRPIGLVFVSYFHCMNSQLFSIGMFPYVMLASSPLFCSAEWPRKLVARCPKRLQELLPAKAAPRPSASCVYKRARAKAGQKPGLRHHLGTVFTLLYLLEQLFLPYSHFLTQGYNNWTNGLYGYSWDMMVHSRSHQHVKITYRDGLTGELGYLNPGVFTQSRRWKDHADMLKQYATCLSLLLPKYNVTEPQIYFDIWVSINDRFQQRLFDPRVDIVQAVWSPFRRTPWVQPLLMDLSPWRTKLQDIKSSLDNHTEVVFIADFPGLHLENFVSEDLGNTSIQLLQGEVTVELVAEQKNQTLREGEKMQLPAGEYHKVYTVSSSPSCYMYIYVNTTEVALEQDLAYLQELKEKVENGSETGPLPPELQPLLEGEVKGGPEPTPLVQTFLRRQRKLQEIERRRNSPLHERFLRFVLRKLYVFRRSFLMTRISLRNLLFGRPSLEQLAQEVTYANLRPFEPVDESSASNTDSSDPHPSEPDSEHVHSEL

B1: Vitamin K-dependent gamma-carboxylase (Rattus norvegicus), O88496 (protein)
chain: MAVHRGSARAAPASDKVQKNKPAQTSGLEQGSRMARIFGFEWADLSSWQSVVTLLNRPTDPANLAVFRFLFAFLMLLDIPQERGLSSLDRKYLDGLDVCRFPLLDALRPLPLDWMYLVYTIMFLGALGMMLGLWYRLSCMLFLLPYWYVFLLDKTSWNNHSYLYGLLAFQLTFMDANHYWSVDGLLSAQKKNAHVPLWNYTVLRGQIFIVYFIAGVKKLDADWVEGYSMEHLSRHWLFSPFKLVLSEELTSLLVVHWCGLLLDLSAGFLLFFDASRPIGLVFVSYFHCMNSQLFSIGMFPYVMLASSPLFCSAEWPRKLVARCPKRLQELLPAKAAPRPSASCVYKRARAKAGQKPGLRHHLGTVFTLLYLLEQLFLPYSHFLTQGYNNWTNGLYGYSWDMMVHSRSHQHVKITYRDGLTGELGYLNPGVFTQSRRWKDHADMLKQYATCLSLLLPKYNVTEPQIYFDIWVSINDRFQQRLFDPRVDIVQAVWSPFRRTPWVQPLLMDLSPWRTKLQDIKSSLDNHTEVVFIADFPGLHLENFVSEDLGNTSIQLLQGEVTVELVAEQKNQTLREGEKMQLPAGEYHKVYTVSSSPSCYMYIYVNTTEVALEQDLAYLQELKEKVENGSETGPLPPELQPLLEGEVKGGPEPTPLVQTFLRRQRKLQEIERRRNSPLHERFLRFVLRKLYVFRRSFLMTRISLRNLLFGRPSLEQLAQEVTYANLRPFEPVDESSASNTDSSDPHPSEPDSEHVHSEL

Columns and labels:
[1] = biological target: T1, Vitamin K-dependent gamma-carboxylase (Rattus norvegicus); test: Evaluated as substrate for the rat liver microsomal vitamin K dependent carboxylase by dpm incorporation at 0.0625 mM
Method in brief: (§1)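 Rat liver microsomal carboxylase with the peptide as substrate. Incubations ran 60 min at 17 °C in duplicate and were averaged. Read-out was dpm incorporated, with the no-vitamin K blank subtracted. The enzyme requires oxygen, reduced vitamin K and carbon dioxide.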

[2] = biological target: T1, Vitamin K-dependent gamma-carboxylase (Rattus norvegicus); test: Evaluated as substrate for the rat liver microsomal vitamin K dependent carboxylase by dpm incorporation at 0.125 mM; method in brief: as §1
[3] = biological target: T1, Vitamin K-dependent gamma-carboxylase (Rattus norvegicus); test: Evaluated as substrate for the rat liver microsomal vitamin K dependent carboxylase by dpm incorporation at 0.25 mM; method in brief: as §1
[4] = biological target: T1, Vitamin K-dependent gamma-carboxylase (Rattus norvegicus); test: Substrate activity was determined for the rat liver microsomal vitamin K dependent carboxylase by dpm incorporation at 0.0625 mM; method in brief: as §1
[5] = biological target: T1, Vitamin K-dependent gamma-carboxylase (Rattus norvegicus); test: Substrate activity was determined for the rat liver microsomal vitamin K dependent carboxylase by dpm incorporation at 0.125 mM; method in brief: as §1
[6] = biological target: T1, Vitamin K-dependent gamma-carboxylase (Rattus norvegicus); test: Substrate activity was determined for the rat liver microsomal vitamin K dependent carboxylase by dpm incorporation at 0.25 mM; method in brief: as §1
[7] = substrate: CC(C)C[C@H]1NC(=O)[C@H](N)CSSC[C@@H](C(=O)O)NC(=O)[C@@H]2CCCN2C(=O)[C@@H](CCC(=O)O)NC(=O)[C@H](CCC(=O)O)NC1=O; test: Binding affinity was evaluated for the compound against Vitamin K dependent carboxylase

Row | Molecule | Activity [1] | Activity [2] | Activity [3] | Activity [4] | Activity [5] | Activity [6] | Km [7] [µM]
1 | COC(=O)[C@H](CC(C)C)NC(=O)[C@H](CCC(=O)O)NC(=O)[C@H](CCC(=O)O)NC(=O)OC(C)(C)C (Boc-Glu-Glu-Leu-OMe) | 3020 | 5770 | 11400 |  |  |  | 
2 | CC(C)C[C@H](NC(=O)[C@@H](N)CC(N)=O)C(=O)N[C@@H](CCC(=O)O)C(=O)N[C@@H](CCCN=C(N)N)C(=O)N[C@@H](CCC(=O)O)C(=O)N[C@@H]1CSSC[C@@H](C(=O)N[C@@H](CO)C(=O)N[C@@H](CCCN=C(N)N)C(=O)N[C@@H](CCC(=O)O)C(=O)N[C@@H](CCC(=O)O)C(=O)N[C@@H](C)C(=O)N[C@@H](Cc2ccccc2)C(=O)O)NC(=O)[C@@H]2CCCN2C(=O)[C@@H](CCC(=O)O)NC(=O)[C@H](CCC(=O)O)NC(=O)[C@@H](CC(C)C)NC1=O |  |  |  | 240 | 480 | 810 | 
3 | CC(=O)NCSC[C@H](NC(=O)[C@H](CCC(=O)O)NC(=O)[C@H](CCCN=C(N)N)NC(=O)[C@H](CCC(=O)O)NC(=O)[C@H](CC(C)C)NC(=O)[C@@H](N)CC(N)=O)C(=O)N[C@@H](CC(C)C)C(=O)N[C@@H](CCC(=O)O)C(=O)N[C@@H](CCC(=O)O)C(=O)N1CCC[C@H]1C(=O)N[C@@H](CSCNC(C)=O)C(=O)N[C@@H](CO)C(=O)N[C@@H](CCCN=C(N)N)C(=O)N[C@@H](CCC(=O)O)C(=O)N[C@@H](CCC(=O)O)C(=O)N[C@@H](C)C(=O)N[C@@H](Cc1ccccc1)C(=O)O (H-NLEREC(Acm)LEEPC(Acm)SREEAF-OH) |  |  |  | 480 | 920 | 2380 | 
4 | B1 |  |  |  |  |  |  | 3000
